Assay [1] addresses T1, Retinoic acid receptor alpha (Homo sapiens, UniProt P10276).
T1 sequence (P10276 whole entry): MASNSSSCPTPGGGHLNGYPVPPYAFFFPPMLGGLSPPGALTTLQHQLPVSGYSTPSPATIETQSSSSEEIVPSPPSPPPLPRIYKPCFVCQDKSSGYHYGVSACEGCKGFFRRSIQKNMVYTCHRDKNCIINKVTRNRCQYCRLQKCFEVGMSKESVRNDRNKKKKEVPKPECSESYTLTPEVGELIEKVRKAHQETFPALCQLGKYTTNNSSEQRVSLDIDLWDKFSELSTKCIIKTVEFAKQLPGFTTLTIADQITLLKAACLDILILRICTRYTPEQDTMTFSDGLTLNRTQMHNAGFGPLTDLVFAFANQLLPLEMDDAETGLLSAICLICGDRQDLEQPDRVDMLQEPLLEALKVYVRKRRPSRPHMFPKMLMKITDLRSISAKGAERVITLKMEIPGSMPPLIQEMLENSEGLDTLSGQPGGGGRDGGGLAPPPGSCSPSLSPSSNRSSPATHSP
The assay can be described thus: Antagonist activity at recombinant human RAR-alpha expressed in mammalian cells in presence of 9-cis-RA by luciferase reporter gene based transactivation assay. It is filed as cell-based. A digest of the protocol: (§1)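 Compounds 8-point dose response in triplicate, DMSO final 0.4%; overnight at 37 °C, 5% CO2; luminescence after 30 min detection reagent. IC50 by four-parameter logistic fit; agonist-free wells set background.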

Assay [2] addresses T2, Retinoic acid receptor beta (Homo sapiens, UniProt P10826).
T2 sequence (P10826 whole entry): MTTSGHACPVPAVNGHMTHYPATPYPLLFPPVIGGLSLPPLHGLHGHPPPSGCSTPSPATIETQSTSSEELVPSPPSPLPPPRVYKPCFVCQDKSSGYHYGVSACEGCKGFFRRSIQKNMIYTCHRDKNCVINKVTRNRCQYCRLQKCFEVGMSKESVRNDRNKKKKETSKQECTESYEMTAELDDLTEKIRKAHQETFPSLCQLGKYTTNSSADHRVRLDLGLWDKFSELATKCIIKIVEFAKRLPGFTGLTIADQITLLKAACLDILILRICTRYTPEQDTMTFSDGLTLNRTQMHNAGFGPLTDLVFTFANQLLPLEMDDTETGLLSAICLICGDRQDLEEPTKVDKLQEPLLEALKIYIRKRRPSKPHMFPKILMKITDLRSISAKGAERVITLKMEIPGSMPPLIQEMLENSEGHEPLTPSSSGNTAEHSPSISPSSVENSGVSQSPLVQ
In words: Antagonist activity at recombinant human RAR-beta expressed in mammalian cells in presence of ATRA by luciferase reporter gene based transactivation assay. In kind it is cell-based.

In assay [3] the target is T3, Retinoic acid receptor gamma (Homo sapiens, UniProt P13631).
T3 sequence (P13631 whole entry): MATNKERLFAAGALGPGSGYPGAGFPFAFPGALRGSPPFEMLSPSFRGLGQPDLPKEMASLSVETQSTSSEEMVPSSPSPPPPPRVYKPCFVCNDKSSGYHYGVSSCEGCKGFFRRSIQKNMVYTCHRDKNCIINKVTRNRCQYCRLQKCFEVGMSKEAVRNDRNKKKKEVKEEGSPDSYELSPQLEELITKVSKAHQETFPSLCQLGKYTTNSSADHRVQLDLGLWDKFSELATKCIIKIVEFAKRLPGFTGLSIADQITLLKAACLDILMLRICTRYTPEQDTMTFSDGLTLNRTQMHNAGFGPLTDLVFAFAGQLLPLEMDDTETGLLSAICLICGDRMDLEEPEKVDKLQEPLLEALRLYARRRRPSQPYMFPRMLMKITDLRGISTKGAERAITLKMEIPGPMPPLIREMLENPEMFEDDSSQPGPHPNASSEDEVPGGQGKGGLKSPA
The assay can be described thus: Antagonist activity at recombinant human RAR-gamma expressed in mammalian cells in presence of ATRA by luciferase reporter gene based transactivation assay. It is filed as cell-based. A digest of the protocol:
as §1

For assay [4], the target named is T3, Retinoic acid receptor gamma. In words: Agonist activity at recombinant human RAR-gamma expressed in mammalian cells by luciferase reporter gene based transactivation assay. In kind it is cell-based. Summed up: (§2)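 Human RAR-subtype luciferase reporter cells (RARE-driven). Compounds in DMSO (final 0.4%) tested as 8-point dose response in triplicate. Incubated overnight at 37 °C in 5% CO2, then detection reagent 30 min at r.t. and luminescence measured. EC50 by four-parameter logistic fit, mean ± SEM from geometric mean of log EC50 across independent experiments.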

The target of assay [5] is T1, Retinoic acid receptor alpha.
Assay [6] addresses T4, Retinoic acid receptor gamma (Homo sapiens) (UniProt P13631).
T4 sequence (whole entry): T3 sequence (P13631 whole entry)
The assay can be described thus: Agonist activity at recombinant human RAR-gamma expressed in mammalian cells by luciferase reporter gene based transactivation assay relative to control. It is filed as cell-based. A digest of the protocol: (§3)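 Transactivation in proprietary reporter cells expressing recombinant human RAR subtype with RARE-linked beetle luciferase. Compounds in DMSO (final 0.4%), 8-point dose response in triplicate; cells added, incubated overnight at 37 °C, 5% CO2, then luciferase reagent 30 min r.t., luminescence read.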

Assay [7] concerns the target T5, Retinoic acid receptor beta (Homo sapiens) (UniProt P10826).
T5 sequence (whole entry): T2 sequence (P10826 whole entry)
In words: Agonist activity at recombinant human RAR-beta expressed in mammalian cells by luciferase reporter gene based transactivation assay relative to control. It is filed as cell-based. Summed up: as §3

Assay [8] has as its target T2, Retinoic acid receptor beta. The assay can be described thus: Agonist activity at recombinant human RAR-beta expressed in mammalian cells by luciferase reporter gene based transactivation assay. In kind it is cell-based. Summed up:
as §2

The target in assay [9] is T6, Retinoic acid receptor alpha (Homo sapiens) (UniProt P10276).
T6 sequence (whole entry): T1 sequence (P10276 whole entry)
The assay can be described thus: Agonist activity at recombinant human RAR-alpha expressed in mammalian cells by luciferase reporter gene based transactivation assay relative to control. It is filed as cell-based. Summed up: as §3

`Cc1ccc(C2=CCC(C)(C)c3ccc(NC(=O)Nc4ccc(C(=O)O)cc4)cc32)cc1`: the IC50 was over 3.3 µM in assay [1], 0.84 µM in assay [2] and over 3.3 µM in [3].
As for `Cc1ccc(C2=CC(C)(C)Oc3ccc(S(=O)(=O)Nc4ccc(C(=O)O)cc4)cc32)cc1`, the IC50 in assay [1], in [2] and in [3] was over 3.3 µM throughout.
Take `CC1(C)CC=C(c2ccccc2)c2cc(/C=C/c3ccc(C(=O)O)cc3)ccc21`: the EC50 in assay [4] is 0.12 µM. Besides, the IC50 is 0.0094 µM in [1], 0.0075 µM in [3] and about 0.01 µM in assay [5]. In addition, the Emax in assay [6] was found to be 26%.
For `Cc1ccc(C2=CCC(C)(C)c3ccc(C(=O)NCc4ccc(C(=O)O)cc4)cc32)cc1`, the IC50 in [1], in assay [2] and in [3] was over 3.3 µM throughout.
For `Cc1ccc(C2=CC(C)(C)Oc3ccc(NS(=O)(=O)c4ccc(C(=O)O)cc4)cc32)cc1`, the IC50 in assay [1], in assay [2] and in assay [3] was over 3.3 µM throughout.
`CC1(C)CC=C(c2cccs2)c2cc(C(=O)Nc3ccc(C(=O)O)cc3)ccc21`: the results for the maximal response (Emax) in [7] (filed as agonist) and in assay [9] were 167% and 3%, respectively. Further, in assay [8], the EC50 was determined as 0.015 µM. For the same molecule, the IC50 was 0.44 µM in assay [1], over 3.3 µM in [2] and over 3.3 µM in [3].
In the case of `Cc1ccc(C2=CCC(C)(C)c3ccc(N4CCc5cc(C(=O)O)ccc5C4)cc32)cc1`, the IC50 in [1] was over 3.3 µM; in assay [2], 0.35 µM; in assay [3], over 3.3 µM.
With `CC1(C)CC=C(c2ccc(N3CCOCC3)cc2)c2cc(NC(=O)c3ccc(C(=O)O)c([N+](=O)[O-])c3)ccc21`, the IC50 in assay [1], in assay [2] and in assay [3] was over 3.3 µM in each case.
In the case of `Cc1ccc(C2=CCC(C)(C)c3ccc(C(=O)Nc4cc(F)c(C(=O)O)c(F)c4)cc32)cc1`, the IC50 in assay [1] was 0.43 µM; in assay [2] it was over 3.3 µM; in [3] it was over 3.3 µM.
In the case of `CC1(C)CC=C(c2ccccc2)c2cc(C(=O)Nc3ccc(C(=O)O)cc3)ccc21`, the maximal effect (Emax) in assay [7] (filed as agonist) amounted to 150%; in assay [9], 4%; in assay [6] (filed as agonist), 47%. The results for the EC50 in [4] and in assay [8] were 0.56 µM and 0.025 µM, respectively. For the same molecule, the IC50 in assay [1] was 0.14 µM; in [2] it was over 3.3 µM; in assay [3], over 3.3 µM.
Consider `CC1(C)CC=C(c2ccc(CN3CCOCC3)cc2)c2cc(NC(=O)c3ccc(C(=O)O)cc3)ccc21`, for which the IC50 in assay [1] is 1.5 µM; in [2], over 3.3 µM; in [3], over 3.3 µM.
As for `Cc1ccc(C2=CC(C)(C)Oc3ccc(S(=O)(=O)Nc4cc(F)c(C(=O)O)c(F)c4)cc32)cc1`, the IC50 in assay [1], in assay [2] and in assay [3] was over 3.3 µM throughout.
For `Cc1ccc(C2=CC(C)(C)Oc3c(Br)cc(S(=O)(=O)Nc4cc(F)c(C(=O)O)c(F)c4)cc32)cc1`, the IC50 in [1], in assay [2] and in assay [3] was over 3.3 µM throughout.
In the case of `CC1(C)CC=C(c2ccccc2)c2cc(NC(=O)Nc3ccc(C(=O)O)cc3)ccc21`, the IC50 in assay [1], in assay [2] and in [3] was over 3.3 µM in each case.
Take `CC1(C)CC=C(c2ccc(N3CCOCC3)cc2)c2cc(C(=O)Nc3ccc(C(=O)O)cc3)ccc21`: the IC50 in assay [1] was 1.1 µM; in assay [2] it was over 3.3 µM; in assay [3], 1.5 µM.
For `CC1(C)CC=C(c2ccc(N3CCOCC3)cc2)c2cc(NC(=O)Nc3ccc(C(=O)O)cc3)ccc21` the same measures were over 3.3 µM, over 3.3 µM and over 3.3 µM.
In the same order, the values of `Cc1ccc(C2=CC(C)(C)Oc3c(Br)cc(S(=O)(=O)Nc4ccc(C(=O)O)cc4)cc32)cc1` are over 3.3 µM, over 3.3 µM and over 3.3 µM.
For `Cc1ccc(C2=CCC(C)(C)c3ccc(-c4ccc5cc(C(=O)O)ccc5n4)cc32)cc1` the same measures were over 3.3 µM, 0.021 µM and 0.13 µM.
`Cc1ccc(C2=CCC(C)(C)c3ccc(C(=O)Nc4ccc(C(=O)O)cc4)cc32)cc1`: the Emax in [7] (filed as agonist) came out at 46%; in assay [9] it was 9%; in [6], 15%. Besides, the results for the EC50 in [4] and in assay [8] were over 3.3 µM and 0.055 µM, respectively. Besides, the results for the IC50 in [1], in assay [2] and in [3] were 0.029 µM, over 3.3 µM and 2.6 µM, respectively.
Take `CC1(C)CC=C(c2ccc(C(=O)N3CCOCC3)cc2)c2cc(NC(=O)c3ccc(C(=O)O)cc3)ccc21`: the IC50 in assay [1], in assay [2] and in assay [3] was over 3.3 µM throughout.
Take `CC1(C)CC=C(c2ccccc2)c2cc(C(=O)NCc3ccc(C(=O)O)cc3)ccc21`: the IC50 in assay [1], in assay [2] and in assay [3] was over 3.3 µM each time.
Turning to `CC1(C)CC=C(c2ccc(CN3CCOCC3)cc2)c2cc(C(=O)Nc3ccc(C(=O)O)cc3)ccc21`, the Emax in assay [7], in [9] and in assay [6] was 0% each time. For the same molecule, the IC50 in assay [1] was 0.52 µM; in assay [2], 0.173 µM; in assay [3], over 3.3 µM.
For `Cc1ccc(C2=CCC(C)(C)c3ccc(C(=O)N4CCc5cc(C(=O)O)ccc5C4)cc32)cc1`, the IC50 in assay [1], in assay [2] and in assay [3] was over 3.3 µM in each case.
As for `CC1(C)CC=C(c2cnc3ccccc3c2)c2cc(C(=O)Nc3ccc(C(=O)O)cc3)ccc21`, the IC50 in assay [1] stood at 0.27 µM; in assay [2] it was 0.26 µM; in assay [3], 2.7 µM.
In the same order, the values of `CC1(C)CC=C(c2ccc(N3CCOCC3)cc2)c2cc(NC(=O)c3ccc(C(=O)O)cc3)ccc21` are over 3.3 µM, 0.73 µM and over 3.3 µM.
